In ChEMBL document CHEMBL1649322, “Oral treatment options for ambulatory patients with urinary tract infections caused by extended-spectrum-beta-lactamase-producing Escherichia coli” (2010):
In brackets after ≈: the same amount, converted by molar mass.

What was measured:
[1] = system: Escherichia coli; assay: Antimicrobial activity against xtended-spectrum-beta-lactamase-producing Escherichia coli obtained from urinary tract infection patient assessed as percent susceptible isolates by Etest; assay type: functional, Urine
Procedure, shortened: (§1)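 ESBL-producing E. coli isolates from urinary tract infections; ESBL expression confirmed by double-disk synergy test per 2007 CLSI guidelines. Verified isolates (n = 100) tested by Etest, alongside agar diffusion, for pivmecillinam, fosfomycin and ertapenem. Read-outs were MIC and susceptibility category (susceptible, reduced/intermediate, resistant), given as percent of isolates; mean MIC calculated for susceptible isolates.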

[2] = system: Escherichia coli; assay: Antimicrobial activity against xtended-spectrum-beta-lactamase-producing Escherichia coli obtained from urinary tract infection patient by Etest; assay type: functional; conditions: Urine; procedure, shortened: as §1

| Compound | Activity [1] [%] | MIC [2] [µg/mL] | Activity ([1]; Urine) [%] |
| --- | --- | --- | --- |
| CC(C)(C)C(=O)OCOC(=O)[C@@H]1N2C(=O)[C@@H](/N=C/N3CCCCCC3)[C@H]2SC1(C)C [AMDINOCILLIN PIVOXIL] | 85 | 1.17 (≈ 2.66 µM) | – |
| O=C(O)c1cn(C2CC2)c2cc(N3CCNCC3)c(F)cc2c1=O [CIPROFLOXACIN] | 22 | – | – |
| C[C@@H](O)[C@H]1C(=O)N2C(C(=O)O)=C(S[C@@H]3CN[C@H](C(=O)Nc4cccc(C(=O)O)c4)C3)[C@H](C)[C@H]12 [ERTAPENEM] | 100 | 0.07 (≈ 0.147 µM) | – |
| C[C@@H]1O[C@@H]1P(=O)(O)O [FOSFOMYCIN] | 97 | 1.38 (≈ 10 µM) | – |
| O=C1CN(/N=C/c2ccc([N+](=O)[O-])o2)C(=O)N1 [NITROFURANTOIN] | 94 | 17 (≈ 71.5 µM) | – |
| GENTAMICIN | – | – | 78 |
